Data from ChEMBL document CHEMBL5724801, “EUbOPEN Chemogenomics Library - Multiplex” (2024).
“And” between values parts separate entries of the source, which are not always exact repeats. Identical values can stand only once.

Test system: Fibroblast
Assay: Multiplex assay against human fibroblast
Type: toxicity, cell-based
Summary of the method: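 At seeding, live cells were stained with Hoechst33342, BioTracker Green Microtubule Cytoskeleton Dye, MitoTracker Red and Annexin V Alexa Fluor 680. After compound addition they were imaged on a CQ1 microscope at 37°C and 5% CO2, and CellPathfinder machine-learning gating sorted them into Hoechst high-intensity objects or normal cells, with normal cells further split into healthy, pyknosed or fragmented nuclei and pyknosed cells into mitotic or apoptotic. Tubulin, mitochondrial-mass and membrane-permeability phenotypes are given as per cents of cells with healthy nuclei.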

[1] = 12 h, 1 µM, compound concentration 1 uM
[2] = 12 h, 10 µM, compound concentration 10 uM
[3] = 24 h, 1 µM, compound concentration 1 uM
[4] = 24 h, 10 µM, compound concentration 10 uM
[5] = 48 h, 1 µM, compound concentration 1 uM
[6] = 48 h, 10 µM, compound concentration 10 uM

## FC(F)(F)c1ccccc1-c1cc(C(F)(F)F)c2[nH]c(C3=NOC4(CCCCC4)C3)nc2c1
[1]
  Population Apoptotic (%): 11.43% and 13.33%
  Population Fragmented Nuclei (%): 11.76% and 2.87%
  Population Healthy Nuclei (%): 56.56% and 79.89%
  Population Hoechst High Intensity Objects (%): 0%
  Population Membrane Permeable-Phenotype (%): 8% and 4.32%
  Population Mitochondria Different-Phenotype (%): 4.8% and 10.07%
  Population Mitotic Cells (%): 88.57% and 86.67%
  Population Normal (%): 100%
  Population Pyknosed Nuclei (%): 31.67% and 17.24%
  Population Tubulin-Different-Phenotype (%): 12.8% and 20.14%
  Total Cell Count: 221 and 174
[2]
  Population Apoptotic (%): 7.62% and 14.29%
  Population Fragmented Nuclei (%): 10% and 8.05%
  Population Healthy Nuclei (%): 42.27% and 63.79%
  Population Hoechst High Intensity Objects (%): 0%
  Population Membrane Permeable-Phenotype (%): 12.9% and 5.41%
  Population Mitochondria Different-Phenotype (%): 19.35% and 15.32%
  Population Mitotic Cells (%): 92.38% and 85.71%
  Population Normal (%): 100%
  Population Pyknosed Nuclei (%): 47.73% and 28.16%
  Population Tubulin-Different-Phenotype (%): 30.11% and 51.35%
  Total Cell Count: 220 and 174
[3]
  Population Apoptotic (%): 10.91% and 15.62%
  Population Fragmented Nuclei (%): 8.06% and 4.79%
  Population Healthy Nuclei (%): 69.76% and 78.19%
  Population Hoechst High Intensity Objects (%): 0%
  Population Membrane Permeable-Phenotype (%): 3.47% and 3.4%
  Population Mitochondria Different-Phenotype (%): 7.51% and 4.08%
  Population Mitotic Cells (%): 89.09% and 84.38%
  Population Normal (%): 100%
  Population Pyknosed Nuclei (%): 22.18% and 17.02%
  Population Tubulin-Different-Phenotype (%): 17.92% and 18.37%
  Total Cell Count: 248 and 188
[4]
  Population Apoptotic (%): 13% and 17.86%
  Population Fragmented Nuclei (%): 7.66% and 9.09%
  Population Healthy Nuclei (%): 44.5% and 60.96%
  Population Hoechst High Intensity Objects (%): 0%
  Population Membrane Permeable-Phenotype (%): 7.53% and 4.39%
  Population Mitochondria Different-Phenotype (%): 25.81% and 29.82%
  Population Mitotic Cells (%): 87% and 82.14%
  Population Normal (%): 100%
  Population Pyknosed Nuclei (%): 47.85% and 29.95%
  Population Tubulin-Different-Phenotype (%): 69.89% and 65.79%
  Total Cell Count: 209 and 187
[5]
  Population Apoptotic (%): 20.83% and 16.67%
  Population Fragmented Nuclei (%): 8.37% and 6.59%
  Population Healthy Nuclei (%): 82.51% and 86.81%
  Population Hoechst High Intensity Objects (%): 0%
  Population Membrane Permeable-Phenotype (%): 1.38% and 1.27%
  Population Mitochondria Different-Phenotype (%): 10.14% and 2.53%
  Population Mitotic Cells (%): 79.17% and 83.33%
  Population Normal (%): 100%
  Population Pyknosed Nuclei (%): 9.13% and 6.59%
  Population Tubulin-Different-Phenotype (%): 7.83% and 18.99%
  Total Cell Count: 263 and 182
[6]
  Population Fragmented Nuclei (%): 9.33% and 11.92%
  Population Healthy Nuclei (%): 78.22% and 73.06%
  Population Hoechst High Intensity Objects (%): 0%
  Population Membrane Permeable-Phenotype (%): 0.57% and 4.26%
  Population Mitochondria Different-Phenotype (%): 13.64% and 7.8%
  Population Mitotic Cells (%): 96.43% and 55.17%
  Population Normal (%): 100%
  Population Pyknosed Nuclei (%): 12.44% and 15.03%
  Population Tubulin-Different-Phenotype (%): 38.64% and 60.99%
  Total Cell Count: 225 and 193

## CN(C)c1ccnc2sc3c(=O)n(N4CCCCCC4)cnc3c12
[1]
  Population Apoptotic (%): 42% and 30%
  Population Fragmented Nuclei (%): 17% and 28%
  Population Healthy Nuclei (%): 64% and 51%
  Population Hoechst High Intensity Objects (%): 3% and 6%
  Population Membrane Permeable-Phenotype (%): 1% and 10%
  Population Mitochondria Different-Phenotype (%): 3%
  Population Mitotic Cells (%): 57% and 70%
  Population Normal (%): 96% and 93%
  Population Pyknosed Nuclei (%): 18% and 19%
  Population Tubulin-Different-Phenotype (%): 29% and 44%
  Total Cell Count: 144 and 162
[2]
  Population Apoptotic (%): 44% and 49%
  Population Fragmented Nuclei (%): 14% and 31%
  Population Healthy Nuclei (%): 58% and 30%
  Population Hoechst High Intensity Objects (%): 5% and 7%
  Population Mitochondria Different-Phenotype (%): 14%
  Population Mitotic Cells (%): 55% and 50%
  Population Normal (%): 94% and 92%
  Population Pyknosed Nuclei (%): 27% and 38%
  Population Tubulin-Different-Phenotype (%): 75%
  Total Cell Count: 141 and 145
[3]
  Population Apoptotic (%): 48% and 50%
  Population Fragmented Nuclei (%): 11% and 24%
  Population Healthy Nuclei (%): 67% and 55%
  Population Hoechst High Intensity Objects (%): 3% and 2%
  Population Membrane Permeable-Phenotype (%): 0% and 10%
  Population Mitochondria Different-Phenotype (%): 3% and 2%
  Population Mitotic Cells (%): 51% and 50%
  Population Normal (%): 96% and 97%
  Population Pyknosed Nuclei (%): 21% and 19%
  Population Tubulin-Different-Phenotype (%): 27% and 49%
  Total Cell Count: 143 and 146
[4]
  Population Apoptotic (%): 57% and 30%
  Population Fragmented Nuclei (%): 13% and 35%
  Population Healthy Nuclei (%): 58% and 41%
  Population Hoechst High Intensity Objects (%): 5% and 8%
  Population Membrane Permeable-Phenotype (%): 0% and 22%
  Population Mitochondria Different-Phenotype (%): 18% and 24%
  Population Mitotic Cells (%): 42% and 69%
  Population Normal (%): 94% and 91%
  Population Pyknosed Nuclei (%): 28% and 22%
  Population Tubulin-Different-Phenotype (%): 63% and 85%
  Total Cell Count: 130 and 128
[5]
  Population Apoptotic (%): 64% and 36%
  Population Fragmented Nuclei (%): 19% and 36%
  Population Healthy Nuclei (%): 70% and 49%
  Population Hoechst High Intensity Objects (%): 2% and 3%
  Population Membrane Permeable-Phenotype (%): 0% and 6%
  Population Mitochondria Different-Phenotype (%): 0% and 2%
  Population Mitotic Cells (%): 35% and 63%
  Population Normal (%): 97% and 96%
  Population Pyknosed Nuclei (%): 10% and 14%
  Population Tubulin-Different-Phenotype (%): 30% and 41%
  Total Cell Count: 143 and 157
[6]
  Population Apoptotic (%): 73% and 50%
  Population Fragmented Nuclei (%): 22% and 47%
  Population Healthy Nuclei (%): 47% and 42%
  Population Hoechst High Intensity Objects (%): 8% and 6%
  Population Membrane Permeable-Phenotype (%): 0% and 19%
  Population Mitochondria Different-Phenotype (%): 25% and 13%
  Population Mitotic Cells (%): 26% and 50%
  Population Normal (%): 91% and 93%
  Population Tubulin-Different-Phenotype (%): 76% and 86%
  Total Cell Count: 138 and 131
